Values after ≈ are worked out from the molar mass of the structure shown.
Assays:
Assay type in all cases: functional
Athelia rolfsii [1] = experiment: Antifungal activity against Athelia rolfsii assessed as growth inhibition at 7.25 ug/ml by poisoned food technique; conditions: Agroathelia rolfsii
Procedure, shortened: (§1)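 Poisoned-food assay on potato dextrose agar: test material is dissolved and diluted in acetone and mixed into the medium before pouring, with an acetone-only control. A 5 mm mycelial disk is cut from the growing edge of a 2-week-old colony and placed inoculum-down at the plate centre. Plates are incubated at 28 °C until control growth is nearly complete. Colony diameter is measured, and % inhibition = (C−T)/C×100. Four replicates give the mean.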

Pythium aphanidermatum [2] = experiment: Antifungal activity against Pythium aphanidermatum assessed as growth inhibition at 31 ug/ml by poisoned food technique; procedure, shortened: as §1
[3] = tested on: Globisporangium debaryanum; experiment: Antifungal activity against Pythium debaryanum assessed as growth inhibition at 7.25 ug/ml by poisoned food technique; procedure, shortened: as §1
Fusarium udum [4] = experiment: Antifungal activity against Fusarium udum assessed as growth inhibition at 7.25 ug/ml by poisoned food technique; procedure, shortened: as §1
Macrophomina phaseolina [5] = experiment: Antifungal activity against Rhizoctonia bataticola assessed as growth inhibition by poisoned food technique; conditions: read-out: ED50 (the source's name)
Procedure, shortened: (§2)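 ED50 from poisoned-food growth inhibition on PDA at 250, 125 and 62.5 μg/mL in medium, with an acetone control. Plates were inoculated with a 5 mm mycelial disc, incubated at 28 °C, and colony diameter was measured in quadruplicate. Percent inhibition was corrected by Abbott's formula, using a correction factor from the 9 cm dish diameter, and ED50 (μg/mL) was derived by probit analysis.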

Athelia rolfsii [6] = experiment: Antifungal activity against Athelia rolfsii assessed as growth inhibition at 31 ug/ml by poisoned food technique; conditions: Agroathelia rolfsii; procedure, shortened: as §1
[7] = tested on: Globisporangium debaryanum; experiment: Antifungal activity against Pythium debaryanum assessed as growth inhibition at 31 ug/ml by poisoned food technique; procedure, shortened: as §1
Fusarium udum [8] = experiment: Antifungal activity against Fusarium udum assessed as growth inhibition at 31 ug/ml by poisoned food technique; procedure, shortened: as §1
Macrophomina phaseolina [9] = experiment: Antifungal activity against Rhizoctonia bataticola assessed as growth inhibition at 15.50 ug/ml by poisoned food technique; procedure, shortened: as §1
Athelia rolfsii [10] = experiment: Antifungal activity against Athelia rolfsii assessed as growth inhibition at 15.50 ug/ml by poisoned food technique; conditions: Agroathelia rolfsii; procedure, shortened: as §1
Pythium aphanidermatum [11] = experiment: Antifungal activity against Pythium aphanidermatum assessed as growth inhibition at 15.50 ug/ml by poisoned food technique; procedure, shortened: as §1
Athelia rolfsii [12] = experiment: Antifungal activity against Athelia rolfsii assessed as growth inhibition by poisoned food technique; conditions: Agroathelia rolfsii; read-out: ED50 (the source's name); procedure, shortened: as §2
Pythium aphanidermatum [13] = experiment: Antifungal activity against Pythium aphanidermatum assessed as growth inhibition by poisoned food technique; conditions: read-out: ED50 (the source's name); procedure, shortened: as §2
Pythium aphanidermatum [14] = experiment: Antifungal activity against Pythium aphanidermatum assessed as growth inhibition at 7.25 ug/ml by poisoned food technique; procedure, shortened: as §1
Macrophomina phaseolina [15] = experiment: Antifungal activity against Rhizoctonia bataticola assessed as growth inhibition at 7.25 ug/ml by poisoned food technique; procedure, shortened: as §1
Macrophomina phaseolina [16] = experiment: Antifungal activity against Rhizoctonia bataticola assessed as growth inhibition at 31 ug/ml by poisoned food technique; procedure, shortened: as §1
[17] = tested on: Globisporangium debaryanum; experiment: Antifungal activity against Pythium debaryanum assessed as growth inhibition at 15.50 ug/ml by poisoned food technique; procedure, shortened: as §1
Fusarium udum [18] = experiment: Antifungal activity against Fusarium udum assessed as growth inhibition at 15.50 ug/ml by poisoned food technique; procedure, shortened: as §1
Rhizoctonia solani [19] = experiment: Antifungal activity against Rhizoctonia solani assessed as growth inhibition at 15.50 ug/ml by poisoned food technique; procedure, shortened: as §1
Rhizoctonia solani [20] = experiment: Antifungal activity against Rhizoctonia solani assessed as growth inhibition by poisoned food technique; conditions: read-out: ED50 (the source's name); procedure, shortened: as §2
Fusarium udum [21] = experiment: Antifungal activity against Fusarium udum assessed as growth inhibition by poisoned food technique; conditions: read-out: ED50 (the source's name); procedure, shortened: as §2
Rhizoctonia solani [22] = experiment: Antifungal activity against Rhizoctonia solani assessed as growth inhibition at 7.25 ug/ml by poisoned food technique; procedure, shortened: as §1
[23] = tested on: Globisporangium debaryanum; experiment: Antifungal activity against Pythium debaryanum assessed as growth inhibition by poisoned food technique; conditions: read-out: ED50 (the source's name); procedure, shortened: as §2
Rhizoctonia solani [24] = experiment: Antifungal activity against Rhizoctonia solani assessed as growth inhibition at 31 ug/ml by poisoned food technique; procedure, shortened: as §1
Athelia rolfsii [25] = experiment: Antifungal activity against Athelia rolfsii assessed as growth inhibition at 125 ug/ml by poisoned food technique; conditions: Agroathelia rolfsii
Procedure, shortened: (§3)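 Poisoned-food assay on PDA. Test material was diluted in acetone and mixed into molten medium at final 250, 125 or 62.5 μg/mL, with 1 mL acetone as control. Plates received a 5 mm mycelial disc from the front of a 2-week-old colony and were incubated at 28 °C until control growth was nearly complete. Colony diameter was measured, giving %I = (C−T)/C×100. Mean ± SD of four replicates.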

Pythium aphanidermatum [26] = experiment: Antifungal activity against Pythium aphanidermatum assessed as growth inhibition at 62.5 ug/ml by poisoned food technique; procedure, shortened: as §3
Athelia rolfsii [27] = experiment: Antifungal activity against Athelia rolfsii assessed as growth inhibition at 62.5 ug/ml by poisoned food technique; conditions: Agroathelia rolfsii; procedure, shortened: as §3
[28] = tested on: Globisporangium debaryanum; experiment: Antifungal activity against Pythium debaryanum assessed as growth inhibition at 125 ug/ml by poisoned food technique; procedure, shortened: as §3
[29] = tested on: Globisporangium debaryanum; experiment: Antifungal activity against Pythium debaryanum assessed as growth inhibition at 62.5 ug/ml by poisoned food technique; procedure, shortened: as §3
Rhizoctonia solani [30] = experiment: Antifungal activity against Rhizoctonia solani assessed as growth inhibition at 250 ug/ml by poisoned food technique; procedure, shortened: as §3
Pythium aphanidermatum [31] = experiment: Antifungal activity against Pythium aphanidermatum assessed as growth inhibition at 250 ug/ml by poisoned food technique; procedure, shortened: as §3
Macrophomina phaseolina [32] = experiment: Antifungal activity against Rhizoctonia bataticola assessed as growth inhibition at 250 ug/ml by poisoned food technique; procedure, shortened: as §3
Rhizoctonia solani [33] = experiment: Antifungal activity against Rhizoctonia solani assessed as growth inhibition at 62.5 ug/ml by poisoned food technique; procedure, shortened: as §3
Athelia rolfsii [34] = experiment: Antifungal activity against Athelia rolfsii assessed as growth inhibition at 250 ug/ml by poisoned food technique; conditions: Agroathelia rolfsii; procedure, shortened: as §3
Fusarium udum [35] = experiment: Antifungal activity against Fusarium udum assessed as growth inhibition at 250 ug/ml by poisoned food technique; procedure, shortened: as §3
Fusarium udum [36] = experiment: Antifungal activity against Fusarium udum assessed as growth inhibition at 62.5 ug/ml by poisoned food technique; procedure, shortened: as §3
[37] = tested on: Globisporangium debaryanum; experiment: Antifungal activity against Pythium debaryanum assessed as growth inhibition at 250 ug/ml by poisoned food technique; procedure, shortened: as §3
Macrophomina phaseolina [38] = experiment: Antifungal activity against Rhizoctonia bataticola assessed as growth inhibition at 125 ug/ml by poisoned food technique; procedure, shortened: as §3
Macrophomina phaseolina [39] = experiment: Antifungal activity against Rhizoctonia bataticola assessed as growth inhibition at 62.5 ug/ml by poisoned food technique; procedure, shortened: as §3
Pythium aphanidermatum [40] = experiment: Antifungal activity against Pythium aphanidermatum assessed as growth inhibition at 125 ug/ml by poisoned food technique; procedure, shortened: as §3
Fusarium udum [41] = experiment: Antifungal activity against Fusarium udum assessed as growth inhibition at 125 ug/ml by poisoned food technique; procedure, shortened: as §3
Rhizoctonia solani [42] = experiment: Antifungal activity against Rhizoctonia solani assessed as growth inhibition at 125 ug/ml by poisoned food technique; procedure, shortened: as §3

Compound: CCCCC(O)(Cn1cncn1)c1ccc(Cl)cc1Cl (stereo not drawn) [HEXACONAZOLE]
- inhibition at 7.25 µg/mL (Athelia rolfsii [1]): 28.2%
- inhibition at 31 µg/mL (Pythium aphanidermatum [2]): 65.3%
- inhibition at 7.25 µg/mL [3]: 11.1%
- inhibition at 7.25 µg/mL (Fusarium udum [4]): 18.6%
- EC50 (Macrophomina phaseolina [5]): 4.4 µg/mL (≈ 14 µM)
- inhibition at 31 µg/mL (Athelia rolfsii [6]): 90.7%
- inhibition at 31 µg/mL [7]: 59.2%
- inhibition at 31 µg/mL (Fusarium udum [8]): 70%
- inhibition at 15.5 µg/mL (Macrophomina phaseolina [9]): 73.2%
- inhibition at 15.5 µg/mL (Athelia rolfsii [10]): 45.3%
- inhibition at 15.5 µg/mL (Pythium aphanidermatum [11]): 32.7%
- EC50 (Athelia rolfsii [12]): 13.4 µg/mL (≈ 42.7 µM)
- EC50 (Pythium aphanidermatum [13]): 22.1 µg/mL (≈ 70.2 µM)
- inhibition at 7.25 µg/mL (Pythium aphanidermatum [14]): 14.1%
- inhibition at 7.25 µg/mL (Macrophomina phaseolina [15]): 60.1%
- inhibition at 31 µg/mL (Macrophomina phaseolina [16]): 87%
- inhibition at 15.5 µg/mL [17]: 26.3%
- inhibition at 15.5 µg/mL (Fusarium udum [18]): 23.7%
- inhibition at 15.5 µg/mL (Rhizoctonia solani [19]): 38.2%
- EC50 (Rhizoctonia solani [20]): 18.3 µg/mL (≈ 58.2 µM)
- EC50 (Fusarium udum [21]): 22 µg/mL (≈ 70 µM)
- inhibition at 7.25 µg/mL (Rhizoctonia solani [22]): 20.6%
- EC50 [23]: 25.9 µg/mL (≈ 82.5 µM)
- inhibition at 31 µg/mL (Rhizoctonia solani [24]): 72.6%

Compound: Cc1cc(O)c(C=O)c2c1C(=O)Oc1c(CO)c(O)c3c(c1O2)C(O)OC3=O (stereo not drawn) [SLAZINIC ACID]
- inhibition at 125 µg/mL (Athelia rolfsii [25]): 21%
- EC50 (Macrophomina phaseolina [5]): 161 µg/mL (≈ 416 µM)
- inhibition at 62.5 µg/mL (Pythium aphanidermatum [26]): 11.1%
- inhibition at 62.5 µg/mL (Athelia rolfsii [27]): 5.93%
- inhibition at 125 µg/mL [28]: 28.1%
- inhibition at 62.5 µg/mL [29]: 11.9%
- EC50 (Athelia rolfsii [12]): 164 µg/mL (≈ 423 µM)
- EC50 (Pythium aphanidermatum [13]): 121 µg/mL (≈ 312 µM)
- inhibition at 250 µg/mL (Rhizoctonia solani [30]): 45.2%
- inhibition at 250 µg/mL (Pythium aphanidermatum [31]): 61%
- inhibition at 250 µg/mL (Macrophomina phaseolina [32]): 41.2%
- inhibition at 62.5 µg/mL (Rhizoctonia solani [33]): 22.1%
- inhibition at 250 µg/mL (Athelia rolfsii [34]): 38.2%
- inhibition at 250 µg/mL (Fusarium udum [35]): 67%
- inhibition at 62.5 µg/mL (Fusarium udum [36]): 31%
- inhibition at 250 µg/mL [37]: 43.5%
- EC50 (Rhizoctonia solani [20]): 179 µg/mL (≈ 462 µM)
- EC50 (Fusarium udum [21]): 88.2 µg/mL (≈ 227 µM)
- inhibition at 125 µg/mL (Macrophomina phaseolina [38]): 26.8%
- EC50 [23]: 151 µg/mL (≈ 388 µM)
- inhibition at 62.5 µg/mL (Macrophomina phaseolina [39]): 9%
- inhibition at 125 µg/mL (Pythium aphanidermatum [40]): 25.5%
- inhibition at 125 µg/mL (Fusarium udum [41]): 50.1%
- inhibition at 125 µg/mL (Rhizoctonia solani [42]): 30.2%
